pIC50: −log10 of the molar value.
Key:
[1] = system: K562; test: Antiproliferative activity against human K562 cells assessed as inhibition of cell proliferation after 48 hrs by MTT assay; assay type: functional, cell-based; conditions: K562, 48 h
Procedure, shortened: (§1)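 Cells grown at 37 °C in humidified 5% CO2. K562, C26 and HCT lines in RPMI-1640; other lines in DMEM; both media with 10% FBS, penicillin and streptomycin. 1000 cells/well seeded, incubated overnight, then compound at various doses for 48 h. MTT added for 4 h, formazan dissolved in DMSO, absorbance read at 590 nm. IC50 from dose–response curves, mean ± SEM of at least three independent experiments.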

[2] = system: A-375; test: Antiproliferative activity against human A375 cells assessed as inhibition of cell proliferation after 48 hrs by MTT assay; assay type: functional, cell-based; conditions: A-375, 48 h; procedure, shortened: as §1
[3] = system: HepG2; test: Antiproliferative activity against human HepG2 cells assessed as inhibition of cell proliferation after 48 hrs by MTT assay; assay type: functional, cell-based; conditions: Homo sapiens, HepG2, 48 h; procedure, shortened: as §1
[4] = Solubility in PBS solution by nephelometry; assay type: physicochemical
Procedure, shortened: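 Maximum soluble concentration in PBS, determined by nephelometry.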

Row | Compound | pIC50 [1] | pIC50 [2] | pIC50 [3] | solubility kinetic [4]
1 | CCN(CC)c1cc(/C=C/C(=O)c2ccc(OC)c3c2OC(C)(C)C=C3)ccc1OC | < 5.70 | < 5.70 | < 5.70 | 
2 | COc1ccc(/C=C/C(=O)c2ccc(OC)c3c2OC(C)(C)C=C3)cc1N.O=C(O)C(O)C(O)C(=O)O |  |  | 7.96 | 52 µg/mL
3 | COc1ccc(/C=C/C(=O)c2ccc(OC)c3c2OC(C)(C)C=C3)cc1NC(=O)[C@@H](C)N | 6.66 | 6.44 | 6.96 | 
4 | COc1ccc(/C=C/C(=O)c2ccc(OC)c3c2OC(C)(C)C=C3)cc1NC(C)=O | 6.15 | 6.37 | 6.24 | 
5 | COc1ccc(/C=C/C(=O)c2ccc(OC)c3c2OC(C)(C)C=C3)cc1NC(=O)Cc1cccc(C(F)(F)F)c1 | < 5.70 | < 5.70 | < 5.70 | 
6 | CCCCC(=O)Nc1cc(/C=C/C(=O)c2ccc(OC)c3c2OC(C)(C)C=C3)ccc1OC | 5.94 | 5.80 | 5.89 | 
7 | COc1ccc(/C=C/C(=O)c2ccc(OC)c3c2OC(C)(C)C=C3)cc1NS(C)(=O)=O | 5.75 | 5.74 | 5.70 | 
8 | COc1ccc(/C=C/C(=O)c2ccc(OC)c3c2OC(C)(C)C=C3)cc1N(CC=C(C)C)CC=C(C)C | 5.82 | < 5.70 | < 5.70 | 
9 | C=CC(=O)Nc1cc(/C=C/C(=O)c2ccc(OC)c3c2OC(C)(C)C=C3)ccc1OC | 5.95 | 5.95 | 6.08 | 

The remaining compounds from weak to strong by pIC50 [1], led by results:

Row | pIC50 [1] | pIC50 [2] | pIC50 [3] | Compound | solubility kinetic [4]
10 | 5.80 | 5.73 | 5.71 | COc1ccc(/C=C/C(=O)c2ccc(OC)c3c2OC(C)(C)C=C3)cc1NS(=O)(=O)C1CC1 | 
11 | 5.81 | 5.70 | 5.79 | COc1ccc(/C=C/C(=O)c2ccc(OC)c3c2OC(C)(C)C=C3)cc1NC(N)=O | 
12 | 6.24 | 6.28 | 6.08 | COc1ccc(/C=C/C(=O)c2ccc(OC)c3c2OC(C)(C)C=C3)cc1NC(=O)C(C)C | 
13 | 6.94 | < 5.70 | < 5.70 | COc1ccc(/C=C/C(=O)c2ccc(OC)c3c2OC(C)(C)C=C3)cc1N(Cc1ccccc1)Cc1ccccc1 | 
